# Assays:
# Staphylococcus aureus [1] = test: Antibacterial activity against methicillin-susceptible and beta-lactamase-producing Staphylococcus aureus Type B using 5x10^7 CFU/ml high inoculum after 24 hrs by CLSI broth microdilution method; format: functional
# Staphylococcus aureus [2] = test: Antibacterial activity against methicillin-susceptible and beta-lactamase-producing Staphylococcus aureus Type C using 5x10^7 CFU/ml high inoculum after 24 hrs by CLSI broth microdilution method; format: functional
# Staphylococcus aureus [3] = test: Antibacterial activity against methicillin-susceptible and beta-lactamase-producing Staphylococcus aureus Type A TX01117 using 5x10^5 CFU/ml standard inoculum after 24 hrs by CLSI broth microdilution method; format: functional; conditions: Type A TX01117, 24 h
# Staphylococcus aureus [4] = test: Antibacterial activity against methicillin-susceptible and beta-lactamase-negative Staphylococcus aureus ATCC 25923 using 5x10^7 CFU/ml high inoculum after 24 hrs by CLSI broth microdilution method; format: functional; conditions: ATCC 25923, 24 h
# Staphylococcus aureus [5] = test: Antibacterial activity against methicillin-susceptible and beta-lactamase-producing Staphylococcus aureus Type A TX01117 using 5x10^7 CFU/ml high inoculum after 24 hrs by CLSI broth microdilution method; format: functional; conditions: Type A TX01117, 24 h
# Staphylococcus aureus [6] = test: Antibacterial activity against methicillin-susceptible and beta-lactamase-producing Staphylococcus aureus Type B using 5x10^5 CFU/ml standard inoculum after 24 hrs by CLSI broth microdilution method; format: functional
# Staphylococcus aureus [7] = test: Antibacterial activity against methicillin-susceptible and beta-lactamase-producing Staphylococcus aureus Type C using 5x10^5 CFU/ml standard inoculum after 24 hrs by CLSI broth microdilution method; format: functional
# Staphylococcus aureus [8] = test: Antibacterial activity against methicillin-susceptible and beta-lactamase-negative Staphylococcus aureus using 5x10^5 CFU/ml standard inoculum after 24 hrs by CLSI broth microdilution method
# Staphylococcus aureus [9] = test: Antibacterial activity against methicillin-susceptible and beta-lactamase-negative Staphylococcus aureus ATCC 25923 using 5x10^5 CFU/ml standard inoculum after 24 hrs by CLSI broth microdilution method; format: functional; conditions: ATCC 25923, 24 h
# Staphylococcus aureus [10] = test: Antibacterial activity against methicillin-susceptible Staphylococcus aureus using 5x10^4 CFU/ml low inoculum assessed as bacterial growth inhibition at >= 128 ug/ml; format: functional; design: scale not given: the % may be the effect or the level left
# Procedure, shortened: (§1)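 98 MSSA clinical isolates from skin/soft tissue infection, hospital-acquired pneumonia, endocarditis and haemodialysis bacteraemia; testers were blinded to clinical data. Broth microdilution in cation-adjusted Mueller-Hinton II broth per CLSI, with inocula of ~5×10^4, 5×10^5, 5×10^6 or 5×10^7 CFU/ml. Inocula were set by optical density and spot-checked by CFU counts. Plates were read at 24 h. Values are the percentage of strains inhibited at each concentration.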
# Staphylococcus aureus [11] = test: Antibacterial activity against methicillin-susceptible Staphylococcus aureus using 5x10^4 CFU/ml low inoculum assessed as bacterial growth inhibition at 8 ug/ml; format: functional; design: scale not given: the % may be the effect or the level left; procedure, shortened: as §1
# [12] = Drug level in bone of methicillin-susceptible Staphylococcus aureus infected human after 60 mins; format: ADME, tissue-based, Bone element; conditions: read-out: Drug uptake
# Staphylococcus aureus [13] = test: Antibacterial activity against methicillin-susceptible Staphylococcus aureus using 5x10^7 CFU/ml high inoculum assessed as bacterial growth inhibition at 2 ug/ml; format: functional; design: scale not given: the % may be the effect or the level left; procedure, shortened: as §1
# Staphylococcus aureus [14] = test: Antibacterial activity against methicillin-susceptible Staphylococcus aureus using 5x10^5 CFU/ml standard inoculum assessed as bacterial growth inhibition at 4 ug/ml; format: functional; design: scale not given: the % may be the effect or the level left; procedure, shortened: as §1
# Staphylococcus aureus [15] = test: Antibacterial activity against methicillin-susceptible Staphylococcus aureus using 5x10^6 CFU/ml intermediate inoculum assessed as bacterial growth inhibition at <= […] ug/ml; format: functional; design: scale not given: the % may be the effect or the level left
# Staphylococcus aureus [16] = test: Antibacterial activity against methicillin-susceptible Staphylococcus aureus using 5x10^6 CFU/ml intermediate inoculum assessed as bacterial growth inhibition at 64 ug/ml; format: functional; design: scale not given: the % may be the effect or the level left; procedure, shortened: as §1
# Staphylococcus aureus [17] = test: Antibacterial activity against methicillin-susceptible Staphylococcus aureus using 5x10^6 CFU/ml intermediate inoculum assessed as bacterial growth inhibition at 16 ug/ml; format: functional; design: scale not given: the % may be the effect or the level left; procedure, shortened: as §1
# Staphylococcus aureus [18] = test: Antibacterial activity against methicillin-susceptible Staphylococcus aureus using 5x10^7 CFU/ml high inoculum assessed as bacterial growth inhibition at 16 ug/ml; format: functional; design: scale not given: the % may be the effect or the level left; procedure, shortened: as §1
# Staphylococcus aureus [19] = test: Antibacterial activity against methicillin-susceptible Staphylococcus aureus using 5x10^5 CFU/ml standard inoculum assessed as bacterial growth inhibition at 2 ug/ml; format: functional; design: scale not given: the % may be the effect or the level left; procedure, shortened: as §1
# Staphylococcus aureus [20] = test: Antibacterial activity against methicillin-susceptible Staphylococcus aureus using 5x10^7 CFU/ml high inoculum assessed as bacterial growth inhibition at >= 128 ug/ml; format: functional; design: scale not given: the % may be the effect or the level left; procedure, shortened: as §1
# Staphylococcus aureus [21] = test: Antibacterial activity against methicillin-susceptible Staphylococcus aureus using 5x10^4 CFU/ml low inoculum assessed as bacterial growth inhibition at <= […] ug/ml; format: functional; design: scale not given: the % may be the effect or the level left
# Staphylococcus aureus [22] = test: Antibacterial activity against methicillin-susceptible Staphylococcus aureus using 5x10^5 CFU/ml standard inoculum assessed as bacterial growth inhibition at 32 ug/ml; format: functional; design: scale not given: the % may be the effect or the level left; procedure, shortened: as §1
# Staphylococcus aureus [23] = test: Antibacterial activity against methicillin-susceptible Staphylococcus aureus using 5x10^7 CFU/ml high inoculum assessed as bacterial growth inhibition at 4 ug/ml; format: functional; design: scale not given: the % may be the effect or the level left; procedure, shortened: as §1
# Staphylococcus aureus [24] = test: Antibacterial activity against methicillin-susceptible Staphylococcus aureus using 5x10^7 CFU/ml high inoculum assessed as bacterial growth inhibition at 64 ug/ml; format: functional; design: scale not given: the % may be the effect or the level left; procedure, shortened: as §1
# Staphylococcus aureus [25] = test: Antibacterial activity against methicillin-susceptible Staphylococcus aureus using 5x10^6 CFU/ml intermediate inoculum assessed as bacterial growth inhibition at 4 ug/ml; format: functional; design: scale not given: the % may be the effect or the level left; procedure, shortened: as §1
# Staphylococcus aureus [26] = test: Antibacterial activity against methicillin-susceptible Staphylococcus aureus using 5x10^5 CFU/ml standard inoculum assessed as bacterial growth inhibition at >= 128 ug/ml; format: functional; design: scale not given: the % may be the effect or the level left; procedure, shortened: as §1
# Staphylococcus aureus [27] = test: Antibacterial activity against methicillin-susceptible Staphylococcus aureus using 5x10^5 CFU/ml standard inoculum assessed as bacterial growth inhibition at 16 ug/ml; format: functional; design: scale not given: the % may be the effect or the level left; procedure, shortened: as §1
# Staphylococcus aureus [28] = test: Antibacterial activity against methicillin-susceptible Staphylococcus aureus using 5x10^7 CFU/ml high inoculum assessed as bacterial growth inhibition at 32 ug/ml; format: functional; design: scale not given: the % may be the effect or the level left; procedure, shortened: as §1
# Staphylococcus aureus [29] = test: Antibacterial activity against methicillin-susceptible Staphylococcus aureus using 5x10^7 CFU/ml high inoculum assessed as bacterial growth inhibition at 8 ug/ml; format: functional; design: scale not given: the % may be the effect or the level left; procedure, shortened: as §1
# Staphylococcus aureus [30] = test: Antibacterial activity against methicillin-susceptible Staphylococcus aureus using 5x10^6 CFU/ml intermediate inoculum assessed as bacterial growth inhibition at >= 128 ug/ml; format: functional; design: scale not given: the % may be the effect or the level left; procedure, shortened: as §1
# Staphylococcus aureus [31] = test: Antibacterial activity against methicillin-susceptible Staphylococcus aureus using 5x10^7 CFU/ml high inoculum assessed as bacterial growth inhibition at <= […] ug/ml; format: functional; design: scale not given: the % may be the effect or the level left
# Staphylococcus aureus [32] = test: Antibacterial activity against methicillin-susceptible Staphylococcus aureus using 5x10^6 CFU/ml intermediate inoculum assessed as bacterial growth inhibition at 2 ug/ml; format: functional; design: scale not given: the % may be the effect or the level left; procedure, shortened: as §1
# Staphylococcus aureus [33] = test: Antibacterial activity against methicillin-susceptible Staphylococcus aureus using 5x10^5 CFU/ml standard inoculum assessed as bacterial growth inhibition at <= […] ug/ml; format: functional; design: scale not given: the % may be the effect or the level left
# Staphylococcus aureus [34] = test: Antibacterial activity against methicillin-susceptible Staphylococcus aureus using 5x10^4 CFU/ml low inoculum assessed as bacterial growth inhibition at 32 ug/ml; format: functional; design: scale not given: the % may be the effect or the level left; procedure, shortened: as §1
# Staphylococcus aureus [35] = test: Antibacterial activity against methicillin-susceptible Staphylococcus aureus using 5x10^4 CFU/ml low inoculum assessed as bacterial growth inhibition at 64 ug/ml; format: functional; design: scale not given: the % may be the effect or the level left; procedure, shortened: as §1
# Staphylococcus aureus [36] = test: Antibacterial activity against methicillin-susceptible Staphylococcus aureus using 5x10^5 CFU/ml standard inoculum assessed as bacterial growth inhibition at 64 ug/ml; format: functional; design: scale not given: the % may be the effect or the level left; procedure, shortened: as §1
# Staphylococcus aureus [37] = test: Antibacterial activity against methicillin-susceptible Staphylococcus aureus using 5x10^4 CFU/ml low inoculum assessed as bacterial growth inhibition at 4 ug/ml; format: functional; design: scale not given: the % may be the effect or the level left; procedure, shortened: as §1
# Staphylococcus aureus [38] = test: Antibacterial activity against methicillin-susceptible Staphylococcus aureus using 5x10^5 CFU/ml standard inoculum assessed as bacterial growth inhibition at 8 ug/ml; format: functional; design: scale not given: the % may be the effect or the level left; procedure, shortened: as §1
# Staphylococcus aureus [39] = test: Antibacterial activity against methicillin-susceptible Staphylococcus aureus using 5x10^6 CFU/ml intermediate inoculum assessed as bacterial growth inhibition at 8 ug/ml; format: functional; design: scale not given: the % may be the effect or the level left; procedure, shortened: as §1
# Staphylococcus aureus [40] = test: Antibacterial activity against methicillin-susceptible Staphylococcus aureus using 5x10^4 CFU/ml low inoculum assessed as bacterial growth inhibition at 2 ug/ml; format: functional; design: scale not given: the % may be the effect or the level left; procedure, shortened: as §1
# Staphylococcus aureus [41] = test: Antibacterial activity against methicillin-susceptible Staphylococcus aureus using 5x10^6 CFU/ml intermediate inoculum assessed as bacterial growth inhibition at 32 ug/ml; format: functional; design: scale not given: the % may be the effect or the level left; procedure, shortened: as §1
# Staphylococcus aureus [42] = test: Antibacterial activity against methicillin-susceptible Staphylococcus aureus using 5x10^4 CFU/ml low inoculum assessed as bacterial growth inhibition at 16 ug/ml; format: functional; design: scale not given: the % may be the effect or the level left; procedure, shortened: as §1
# [43] = Drug level in human serum at 1 g, iv after 4 hrs; format: ADME, organism-based; conditions: read-out: Drug uptake
smiles,measurement,setting,value
Cn1nnnc1SCC1=C(C(=O)O)N2C(=O)[C@@H](NC(=O)[C@H](O)c3ccccc3)[C@H]2SC1 [CEFAMANDOLE],MIC,Staphylococcus aureus [1],13.6 µg/mL
same,MIC50,Staphylococcus aureus [1],8 µg/mL
same,MIC90,Staphylococcus aureus [1],64 µg/mL
same,MIC,Staphylococcus aureus [2],32 µg/mL
same,MIC50,Staphylococcus aureus [2],16 µg/mL
same,MIC90,Staphylococcus aureus [2],32 µg/mL
same,MIC,Staphylococcus aureus [3],0.5 µg/mL
same,MIC50,Staphylococcus aureus [3],1 µg/mL
same,MIC90,Staphylococcus aureus [3],2 µg/mL
same,MIC,Staphylococcus aureus [4],0.4 µg/mL
same,MIC50,Staphylococcus aureus [4],1 µg/mL
same,MIC90,Staphylococcus aureus [4],1 µg/mL
same,MIC,Staphylococcus aureus [5],8 µg/mL
same,MIC50,Staphylococcus aureus [5],4 µg/mL
same,MIC90,Staphylococcus aureus [5],32 µg/mL
same,MIC,Staphylococcus aureus [6],1.3 µg/mL
same,MIC50,Staphylococcus aureus [6],1 µg/mL
same,MIC90,Staphylococcus aureus [6],4 µg/mL
same,MIC50,Staphylococcus aureus [7],2 µg/mL
same,MIC90,Staphylococcus aureus [7],4 µg/mL
same,MIC50,Staphylococcus aureus [8],1 µg/mL
same,MIC,Staphylococcus aureus [9],0.6 µg/mL
same,MIC90,Staphylococcus aureus [9],1 µg/mL
Cc1nnc(SCC2=C(C(=O)O)N3C(=O)[C@@H](NC(=O)Cn4cnnn4)[C@H]3SC2)s1 [CEFAZOLIN],Activity,Staphylococcus aureus [10],0%
same,Activity,Staphylococcus aureus [11],0%
same,concentration at 1 h,[12],6900 ng/mL
same,Activity,Staphylococcus aureus [13],12%
same,Activity,Staphylococcus aureus [14],6%
same,Activity,Staphylococcus aureus [15],33%
same,Activity,Staphylococcus aureus [16],3%
same,Activity,Staphylococcus aureus [17],2%
same,Activity,Staphylococcus aureus [18],5%
same,Activity,Staphylococcus aureus [19],5%
same,Activity,Staphylococcus aureus [20],2%
same,Activity,Staphylococcus aureus [21],100%
same,Activity,Staphylococcus aureus [22],0%
same,Activity,Staphylococcus aureus [23],20%
same,Activity,Staphylococcus aureus [24],3%
same,Activity,Staphylococcus aureus [25],8%
same,Activity,Staphylococcus aureus [26],0%
same,Activity,Staphylococcus aureus [27],0%
same,Activity,Staphylococcus aureus [28],9%
same,Activity,Staphylococcus aureus [29],24%
same,Activity,Staphylococcus aureus [30],0%
same,Activity,Staphylococcus aureus [31],23%
same,Activity,Staphylococcus aureus [32],50%
same,Activity,Staphylococcus aureus [33],89%
same,Activity,Staphylococcus aureus [34],0%
same,Activity,Staphylococcus aureus [35],0%
same,Activity,Staphylococcus aureus [36],0%
same,Activity,Staphylococcus aureus [37],0%
same,Activity,Staphylococcus aureus [38],0%
same,Activity,Staphylococcus aureus [39],2%
same,Activity,Staphylococcus aureus [40],0%
same,Activity,Staphylococcus aureus [41],1%
same,Activity,Staphylococcus aureus [42],0%
same,concentration at 4 h,[43],17000 ng/mL

# Source: ChEMBL document CHEMBL1649557 (Antimicrob Agents Chemother, 2009)
